IDE cell activ: IDE (human) activation, cell-based; P14735; HEK cells, FAbeta-B cleavage, fluorescence polarization; 0% vehicle, 100% cell-free pure enzyme wells; activation, % at 5.96 µM; 0.073% of 340,000 active;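 active = activation above the mean of all tested compounds plus 3 SD, set per screening campaign, cut at about 17% in these data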
Target sequence (P14735 whole entry, looked up): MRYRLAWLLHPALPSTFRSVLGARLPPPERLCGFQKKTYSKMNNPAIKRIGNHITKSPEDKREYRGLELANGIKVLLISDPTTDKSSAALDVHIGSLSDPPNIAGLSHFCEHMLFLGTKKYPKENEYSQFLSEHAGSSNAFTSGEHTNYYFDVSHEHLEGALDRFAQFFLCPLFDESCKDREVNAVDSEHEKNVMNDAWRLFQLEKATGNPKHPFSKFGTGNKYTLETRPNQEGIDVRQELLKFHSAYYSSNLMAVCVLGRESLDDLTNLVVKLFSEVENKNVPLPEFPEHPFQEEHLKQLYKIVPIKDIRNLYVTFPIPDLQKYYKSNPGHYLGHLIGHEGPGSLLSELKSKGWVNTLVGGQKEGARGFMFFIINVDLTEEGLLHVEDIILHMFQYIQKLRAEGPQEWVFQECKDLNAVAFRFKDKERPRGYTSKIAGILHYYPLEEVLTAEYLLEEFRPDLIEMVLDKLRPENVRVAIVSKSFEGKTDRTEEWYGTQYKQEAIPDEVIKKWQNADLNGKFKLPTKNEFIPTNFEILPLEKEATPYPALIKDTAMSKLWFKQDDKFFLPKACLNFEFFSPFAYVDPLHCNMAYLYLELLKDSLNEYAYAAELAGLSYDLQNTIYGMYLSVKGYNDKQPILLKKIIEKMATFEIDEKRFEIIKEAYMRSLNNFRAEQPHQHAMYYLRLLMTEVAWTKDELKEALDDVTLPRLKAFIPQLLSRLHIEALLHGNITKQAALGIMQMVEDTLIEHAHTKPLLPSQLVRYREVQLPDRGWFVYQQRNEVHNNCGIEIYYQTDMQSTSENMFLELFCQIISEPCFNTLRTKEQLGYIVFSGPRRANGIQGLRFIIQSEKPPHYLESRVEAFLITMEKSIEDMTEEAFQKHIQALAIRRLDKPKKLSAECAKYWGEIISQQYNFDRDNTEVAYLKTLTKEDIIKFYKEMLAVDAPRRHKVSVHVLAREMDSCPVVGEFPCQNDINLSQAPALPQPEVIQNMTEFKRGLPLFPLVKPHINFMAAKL
ASAP1 GAP inh: blocks human ASAP1-stimulated Arf1 GTP hydrolysis. AID 624377. inhibition, % at 16.5 µM. GDP FP detection. 0.19% of 360,000 active; in the data active = inhibition above about 25%;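 note: 0% = vehicle with enzyme and substrate and 100% = no enzyme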
ARFGAP1 inhibitor: rat ARFGAP1 inhibition; 0.26% of 360,000 active; Arfgap1-stimulated ARF1 GTP hydrolysis, GDP FP detection; inhibition, % at 16.5 µM;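 active = inhibition above a per-plate limit, mean inhibition of low control wells plus 3 SD, cut at about 25% in these data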;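 note: 0% = DMSO wells with enzyme and 100% = wells lacking Arfgap1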
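Material: rat Arfgap1 catalytic domain, aa 1-136; also added: human ARF1(Δ1-17)-GTP substrate; compound dosing: one concentration, 16.5 µM, DMSO 1.26%; incubation: GTP hydrolysis reaction 2 h at 25 °C; measured by: Tracer-displacement fluorescence polarization with EDTA stop, 620/688 nm; evaluation: % inhibition from polarization; repeats: one replicate per compound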
IDE cell inh: inhibitors of human insulin-degrading enzyme in cells; P14735; HEK cells, FAbetaB cleavage, fluorescence polarization; inhibition, % at 5.59 µM; 0.41% of 320,000 active;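 active = percent inhibition above the average of all tested compounds plus 3 SD, set per screening campaign, cut at about 16% in these data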;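 note: IDE supplied by intact live HEK cells; FP after avidin binding of uncleaved biotin substrate so inhibition keeps polarization high; 0% = DMSO wells and 100% = 60 µM reference IDE inhibitor Ii1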
PREPL inhibitor: human PREPL enzyme inhibition | inhibition, % at 5.96 µM | recombinant PREPL, fluorescence polarization activity-based probe | 0.68% of 320,000 active; in the data active = inhibition above about 43%;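 note: 0% = enzyme with DMSO and 100% = wells lacking enzyme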
IDE inh confirm: cellular human IDE inhibition, confirmation; HEK cells, FAbetaB cleavage, fluorescence polarization; AID 435028; inhibition, % at 5.59 µM; shares compounds with IDE cell inh; 51% of 1,200 active;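 active = mean inhibition across triplicate wells above the cutoff set by the earlier primary insulin-degrading enzyme screen, cut at about 16% in these data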;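 note: 0% = DMSO wells and 100% = 60 µM reference IDE inhibitor Ii1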
HEK293 tox: kills HEK cells in IDE inhibitor counter-screen; shares compounds with IDE cell inh; HEK293 cytotoxicity, ATP luminescence; inhibition, % at 5.59 µM; 28% of 1,200 active; AID 449730; in the data active = inhibition above about 22%;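 note: 0% = vehicle wells and 100% = reference cytotoxic drug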
Starred values were filed as active, the others as inactive; i = inactive; / = no result shown. Only some compounds are listed: those with a hit (about 1.2% of all), similar ones and a draw of the others.

SMILES | IDE cell activ | ASAP1 GAP inh | ARFGAP1 inhibitor | IDE cell inh | PREPL inhibitor | IDE inh confirm | HEK293 tox
CSc1nnc(N2C(=O)C(O)=C(C(=O)c3ccco3)C2c2ccc(F)cc2)s1 (configuration not stated) | -1.4 | 1.3 | 7.8 | 15.4 | -2.4 | / | /
Cc1cccc(N2CCN(C(=O)c3cccc(N4C(=O)C5CC=CC(C)C5C4=O)c3)CC2)c1C (configuration not stated) | -57.8 | 3.4 | 15.7 | 52.8* | 28.0 | 36.3* | 18.5
C#CCOCCOCCOCCNc1nc(N2CCN(C(=O)Cn3cc(CCCCN)nn3)CC2)nc(N2CCN(C(=O)Cn3cc(CCCCN)nn3)CC2)n1 | 1.7 | 4.6 | -7.4 | 1.1 | 7.4 | / | /
C=CCN1C=CC(=CC=C(C#N)C#N)C=C1 | -28.8 | -4.5 | -1.3 | 23.3* | -2.0 | 40.8* | 5.1
O=C(NCc1ccco1)c1cccc2c1C(=O)c1ccc(N3CCC(Cc4ccccc4)CC3)cc1S2(=O)=O | -16.6 | / | / | 46.0* | 15.1 | 45.4* | 42.7*
CC(C)C[C@H](NC(=O)c1ccccn1)C(=O)N1CCC[C@H]1C(=O)NCc1ccccc1 | / | -3.7 | -6.0 | / | / | / | /
Cc1ccc(-n2c(SCC(=O)N3CCOCC3)nnc2-c2cccnc2)cc1C | -11.8 | -2.1 | -0.3 | 18.8* | 4.8 | 5.8 | 7.5
O=[N+]([O-])c1ccc(N=Cc2sc3ccccc3c2O)cc1 | 1.3 | 10.8 | -2.6 | 16.9* | 5.2 | 13.9 | 10.9
CCOC(=O)N1CCN(C2=C(NS(=O)(=O)c3ccc(Br)cc3)C(=O)c3ccccc3C2=O)CC1 | / | -3.1 | -0.8 | / | / | / | /
CCN(CC)c1ccc(/C=C/C(=O)c2ccc(Br)cc2)cc1 | -117.5 | -6.5 | 1.5 | 163.2* | -9.8 | 61.1* | 14.0
Cc1cc(/C=C\c2ccc3cc(N(C)C)ccc3[n+]2C)c(C)n1-c1ccccc1 | -44.5 | / | / | 25.6* | -21.0 | 85.1* | 116.9*
O=C(N[C@H](C(=O)N1CCC[C@H]1C(=O)NCCc1ccccc1Cl)c1ccccc1)C1CC1 | / | 4.5 | -0.6 | / | / | / | /
CCCC(=O)N1CCN(c2nc3ccc(Cl)cc3s2)CC1 | -11.3 | 8.0 | -0.2 | 3.4 | 15.0 | / | /
Oc1ccc(Cl)cc1C=Nc1ccc2c3c(cccc13)CC2 | -3.5 | 7.1 | -1.2 | 42.2* | 9.1 | 0.3 | 10.9
O=C(CN1CCN(S(=O)(=O)N2CCCCCC2)CC1)Nc1ccc(Br)cc1 | -0.9 | 9.2 | -5.4 | -0.2 | 7.5 | / | /
COC(=O)c1c(C)oc2ccc(N(C(C)=O)S(=O)(=O)c3ccccc3)cc12 | 0.4 | 10.4 | 0.9 | 7.9 | 7.0 | / | /
CCCCC(=O)N1CCN(c2nc3ccc(Br)cc3s2)CC1 | -22.3 | 0.1 | 4.5 | 24.8* | 13.2 | 8.5 | 41.9*
O=c1c2c([N+](=O)[O-])cc([N+](=O)[O-])cc2sn1Cc1ccccc1 | -32.1 | -9.6 | -8.1 | 84.3* | 17.3 | 23.8* | 92.1*
C=CCN1C(=O)/C(=C\c2cccc(OC(=O)c3ccco3)c2)SC1=S | 0.7 | 8.8 | -8.8 | 4.5 | -8.5 | / | /
Cc1ccccc1S(=O)(=O)N1CCCc2nc(-c3ccc(Br)cc3)ccc21 | / | 3.9 | -7.7 | / | / | / | /
COc1ccccc1N=C1NC(=O)/C(=C/c2ccc(N(C)C)cc2)S1 | -69.9 | -4.2 | 2.6 | 52.9* | 39.3 | 56.0* | 53.4*
O=C(NCC1CCCO1)c1ccc2c(=O)n(CC3CCCO3)c(SCC(=O)N3CCCC3)nc2c1 (configuration not stated) | -4.5 | -5.1 | -1.3 | 13.0 | 9.6 | / | /
CN(C)CCCNC(NC(=O)c1cccs1)C(Cl)(Cl)Cl (configuration not stated) | 7.0 | -14.9 | -12.1 | -1.5 | 3.8 | / | /
CC(=O)Nc1cccc(C(=O)/C=C/c2ccc(N(C)C)cc2)c1 | -174.2 | 8.7 | 1.2 | 55.8* | -12.0 | 50.9* | 13.6
O=C(O)c1ccccc1-c1c2cc(I)c(=O)c(I)c-2oc2c(I)c(O)c(I)cc12 | -174.2 | -21.8 | -56.5 | 146.8* | i | 90.5* | 27.0*
SMILES | IDE cell activ | ASAP1 GAP inh | ARFGAP1 inhibitor | IDE cell inh | PREPL inhibitor | IDE inh confirm | HEK293 tox
CCCCCCN1C=CC(=C/C=C(\C#N)C(=O)OCC)C=C1 | -113.7 | 0.8 | -3.9 | 164.9* | 25.8 | 121.2* | 21.0
Cc1ccc(/C=C/c2ccc(N(C)C)cc2)[n+](C)c1 | -10.4 | -12.1 | 9.4 | 18.3* | -2.7 | 25.2* | 90.7*
Cn1c(/C(C#N)=C/c2ccc(-c3ccc(S(N)(=O)=O)cc3)o2)nc2ccccc21 | -7.4 | 8.2 | -4.4 | 26.1* | -0.8 | 47.1* | 46.0*
O=C(NCc1ccccc1)[C@H]1CCCN1C(=O)[C@H]1CCCN1C(=O)c1cccs1 | / | -5.1 | -12.6 | / | / | / | /
CCN1C(=O)c2cccc3c(N)ccc(c23)C1=O | 0.4 | 4.7 | -3.6 | 23.8* | 12.4 | 60.6* | 11.3
CN(C)c1ccc(/C=C/c2nc3ccccc3c(=O)n2-c2ccc(C(=O)O)cc2)cc1 | -115.1 | -6.9 | -4.6 | 130.6* | 5.3 | 133.9* | 8.5
CCCN1C=CC(=CC=C(C#N)C#N)C=C1 | -31.7 | 10.6 | 2.5 | 39.0* | 7.2 | 47.1* | 6.3
COc1ccc(N=C2NC(=O)/C(=C/c3ccc(O)c(OC)c3)S2)cc1 | -23.6 | 14.8 | 14.7 | 24.6* | 23.4 | 31.8* | 12.0
O=C1C=CC(=O)N1CCCCCCN1C(=O)C=CC1=O | / | 0.2 | 2.8 | 18.8* | -9.1 | 3.8 | 123.5*
CCCc1cc(C(=O)N2CCN(c3ccc(C(F)(F)F)cn3)CC2)sc1C | -29.5 | -10.9 | 4.5 | 16.5* | -14.0 | 4.2 | 16.2
C1=C(CCNc2ncnc3c2[nH]c2ccccc23)CCCC1 | -35.2 | 7.3 | -13.4 | 34.8* | 34.2 | 13.3 | 87.5*
COc1cc(/C=C(/C#N)c2nc3ccccc3[nH]2)ccc1Oc1ncccc1[N+](=O)[O-] | 1.8 | -0.5 | 2.3 | 3.3 | 41.2 | / | /
CCCn1c(=S)[nH]c2cc(C(=O)N3CCN(C4CCCCC4)CC3)ccc2c1=O | -2.4 | -6.5 | -1.9 | 0.6 | 10.0 | / | /
COC(=O)[C@]12C[C@H](CC(=O)N3CCOCC3)C(=O)N(Cc3ccccc3)C1=C[C@H](C(C)C)O[C@@H]2C1CC1 | / | -7.4 | 8.5 | / | / | / | /
CCc1cccc2cc3c(N)c(C(=O)Nc4ccc(S(=O)(=O)N5CCCC5)cc4)sc3nc12 | -10.6 | 15.6 | 8.0 | 25.4* | 0.8 | 17.9* | 30.8*
COCCCn1cc(CN2CC(N3CCN(C)CC3)CS2(=O)=O)nn1 (configuration not stated) | / | -0.8 | -8.5 | / | / | / | /
O=C1Nc2ccccc2/C1=C/c1cnc(-c2ccccc2)[nH]1 | -31.6 | 21.7 | 13.5 | 32.3* | -1.1 | 29.7* | 8.9
CCCc1nc2ccc(NC(=O)c3cccs3)cc2c(=O)n1Cc1ccccc1Cl | -6.1 | 12.9 | -3.1 | -1.1 | -31.3 | / | /
COC(=O)c1ccc(CN2C(=O)NC(Cc3c[nH]c4ccccc34)C2=O)cc1 (configuration not stated) | 6.8 | 3.8 | -0.7 | -1.3 | 0.9 | / | /
